Here are results for 25 compounds from ChEMBL document CHEMBL3414545, “Fused heterocycles bearing bridgehead nitrogen as potent HIV-1 NNRTIs. Part 4: design, synthesis and biological evaluation of novel imidazo[1,2-a]pyrazines” (Eur J Med Chem, 2015).

pEC50, pIC50: −log10 of the molar value. Counter-ions that a name gives are not always drawn. The source made the active and inactive calls. The calls are words filed in the database; no cut-off is given here.

Series [1] in a line: Selectivity index, ratio of CC50 for mock-infected human MT4 cells to EC50 for HIV1 3B infected in human MT4 cells. Type of series: toxicity, cell-based. The settings on record: mock-infected and infected with HIV1 3B, read-out: Selectivity Index. In a few lines: (§1)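 MT-4 cells resuspended at 6 × 10⁵ cells/mL, then infected with 100–300 CCID₅₀ of HIV-1 IIIB or RES056 or left mock-infected. Compound, in serial five-fold dilutions in triplicate wells, was added at the start. Viability was read by MTT after 5 days. EC₅₀ is 50% protection from viral cytopathicity, CC₅₀ is 50% viability loss in mock-infected cells, and SI is CC₅₀/EC₅₀.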

Series [2] deals with Human immunodeficiency virus 1. In words: Antiviral activity against HIV1 3B infected in human MT4 cells assessed as reduction in virus-induced cytopathic effect after 5 days by MTT assay. It is filed as functional, organism-based. Conditions: Human immunodeficiency virus 1, 3B, MT4, 120 h. In a few lines:
(§2)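 Exponentially growing MT-4 cells were pelleted and resuspended at 6 × 10⁵ cells/mL, then infected with virus stock at 100–300 CCID₅₀. Compounds were added at infection as serial five-fold dilutions in triplicate wells, with untreated infected and mock-infected controls. Viability was read spectrophotometrically by MTT five days post-infection. EC₅₀ is the concentration giving 50% protection from viral cytopathic effect.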
(Damage to the host cells serves as the signal in cytopathic effect assays.)

For series [3], the system named is Human immunodeficiency virus 1. In words: Antiviral activity against HIV1 RES056 expressing reverse transcriptase K103N/Y181C double mutant infected in human MT4 cells assessed as reduction in virus-induced cytopathic effect after 5 days by MTT assay. It is filed as functional, organism-based. The settings on record: Human immunodeficiency virus 1, RES056, MT4, 120 h. In a few lines:
as §1

In series [4] the target is Human immunodeficiency virus type 1 reverse transcriptase (Human immunodeficiency virus 1, UniProt Q72547). In words: Inhibition of HIV1 reverse transcriptase assessed as reduction in biotin-labeled dUTP incorporation into DNA using poly(A) x oligo(dT)15 as template/primer after 1 hr by ELISA. In a few lines: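 Wild-type HIV-1 RT was assayed with a plate-bound homopolymer poly[A]·oligo[dT]₁₅ template/primer and biotin-dUTP, following the Roche RT kit protocol. Incorporated biotin-dUTP, a measure of RT activity, was quantified by ELISA. Percentage inhibition was calculated by formula, and IC₅₀ is the concentration inhibiting biotin-dUTP incorporation by 50%.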

The nature of series [5]: Selectivity index, ratio of CC50 for mock-infected human MT4 cells to EC50 for HIV1 RES056 expressing reverse transcriptase K103N/Y181C double mutant. Type of series: toxicity, cell-based. Conditions: read-out: Selectivity Index. The method, boiled down: as §1
Series [6] relates to Human immunodeficiency virus 2. In words: Antiviral activity against HIV2 strain ROD infected in human MT4 cells assessed as reduction in virus-induced cytopathic effect at subtoxic concentration. The settings on record: ISOLATE ROD. Type of series: functional, organism-based. In a few lines: as §2

Take `Cc1cc(C)c(Oc2nc(Nc3ccc([N+](=O)[O-])cc3)cn3ccnc23)c(C)c1`: the selectivity ratio in series [1] is 25; in series [5], below 1. The negative logarithm of the EC50 (pEC50) is 5.89 in series [2] and below 4.47 in series [3]. Moreover, the negative logarithm of the IC50 (pIC50) in series [4] was 5.33. Also, the inhibition result in series [6] is “inactive”.

On to `Cc1ccnc2c1NC(=O)c1cccnc1N2C1CC1` [NEVIRAPINE], for which the negative logarithm of the EC50 (pEC50) in series [3] is at most 5.12.

As for `Cc1cc(Cl)cc(C)c1Oc1nc(Nc2ccc(C#N)cc2)cn2ccnc12`, the selectivity ratio is 39 in series [1] and below 1 in series [5]. Also, the pEC50 was 6.06 in series [2] and below 4.47 in series [3]. Further, the pIC50 in series [4] was 5.96. Also, the inhibition result in series [6] is “inactive”.

`Cc1cc(C#N)cc(C)c1Oc1nc(Nc2ccc([N+](=O)[O-])cc2)cn2ccnc12`: the selectivity ratio in series [1] is 13; in series [5], below 1. The pEC50 in series [2] was 5.64; in series [3] it was below 4.54. In addition, the negative-log IC50 (pIC50) in series [4] was 4.85. Further, the inhibition result in series [6] is “inactive”.

In the case of `Cc1cc(C#N)cc(C)c1Oc1nc(Nc2ccc(C#N)cc2)nc2[nH]ccc12`, the pEC50 in series [2] is 9.05.

`Cc1cc(C#N)cc(C)c1Oc1nc(Nc2ccc(C#N)cc2)nc(N)c1Br` [ETRAVIRINE]: the pEC50 is 8.40 in series [2] and 7.70 in series [3].

Consider `O=[N+]([O-])c1ccc(Nc2cn3ccnc3c(Oc3c(F)cc(F)cc3F)n2)cc1`, for which the selectivity ratio in series [1] and in series [5] was below 1 in each case. Further, the negative-log EC50 (pEC50) in series [2] and in series [3] was below 4.55 each time. Also, in series [4], the pIC50 is 4.96. Moreover, the inhibition result in series [6] is “inactive”.

As for `Cc1cn([C@H]2C[C@H](N=[N+]=[N-])[C@@H](CO)O2)c(=O)[nH]c1=O` [ZIDOVUDINE], the selectivity ratio in series [1] is above 13100; in series [5], above 9150. Moreover, the negative-log EC50 (pEC50) in series [3] was 8.00.

Take `Cc1cccc(C)c1Oc1nc(Nc2ccc(Cl)cc2)cn2ccnc12`: the selectivity ratio in series [1] and in series [5] was below 1 throughout. The negative logarithm of the EC50 (pEC50) in series [2] and in series [3] was below 4.24 in each case. Besides, the pIC50 in series [4] is 4.82. Moreover, the inhibition entry in series [6] was “inactive”.

Regarding `Cc1cc(C#N)cc(C)c1Oc1nc(Nc2ccc(C#N)cc2)cn2ccnc12`, the results for the selectivity ratio in series [1] and in series [5] were at least 224 and 1, respectively. In addition, the pEC50 is 6.49 in series [2] and below 4.14 in series [3]. The negative logarithm of the IC50 (pIC50) in series [4] is 6.59. Moreover, in series [6], the inhibition result was “inactive”.

For the compound `Cc1cc(Cl)cc(C)c1Oc1nc(Nc2ccc([N+](=O)[O-])cc2)cn2ccnc12`, the selectivity ratio in series [1] was 7; in series [5], below 1. The values for the pEC50 in series [2] and in series [3] were 5.34 and below 4.48, respectively. The negative logarithm of the IC50 (pIC50) in series [4] was 5.89. In addition, the inhibition entry in series [6] was “inactive”.

On to `Cc1cc(C)c(Oc2nc(Nc3ccc(C#N)cc3)cn3ccnc23)c(C)c1`, for which the selectivity ratio was 126 in series [1] and below 1 in series [5]. For the same compound, the values for the pEC50 in series [2] and in series [3] were 6.59 and below 4.48, respectively. For the same compound, in series [4], the negative logarithm of the IC50 (pIC50) is 6.40. In series [6], the inhibition result is “inactive”.

In the case of `N#Cc1ccc(Nc2cn3ccnc3c(Oc3c(F)cc(F)cc3F)n2)cc1`, the results for the selectivity ratio in series [1] and in series [5] were 5 and below 1, respectively. The results for the negative logarithm of the EC50 (pEC50) in series [2] and in series [3] were 5.14 and below 4.42, respectively. The negative-log IC50 (pIC50) in series [4] was 6.33. Further, the inhibition result in series [6] is “inactive”.

Turning to `O=c1[nH]cnc2c1ncn2[C@H]1CC[C@@H](CO)O1` [DIDANOSINE], the selectivity ratio in series [1] is above 9.

In the case of `Cc1cc(C)c(Oc2nc(Nc3ccc(CC#N)cc3)cn3ccnc23)c(C)c1`, the values for the selectivity ratio in series [1] and in series [5] were 13 and below 1, respectively. Further, the pEC50 in series [2] is 5.04; in series [3], below 3.93. In series [4], the negative logarithm of the IC50 (pIC50) is 6.44. Besides, the inhibition entry in series [6] was “inactive”.

With `Cc1cccc(C)c1Oc1nc(Nc2ccc(C#N)cc2)cn2ccnc12`, the figures for the selectivity ratio in series [1] and in series [5] were 5 and below 1, respectively. For the same compound, the pEC50 is 5.19 in series [2] and below 4.49 in series [3]. The pIC50 in series [4] was 6.09. Further, the inhibition result in series [6] is “inactive”.

Turning to `Cc1cc(C#N)cc(C)c1Oc1nc(Nc2ccc(Cl)cc2)cn2ccnc12`, the selectivity ratio in series [1] was below 1. In series [2], the pEC50 was below 4.89. Also, the negative logarithm of the IC50 (pIC50) in series [4] was 5.26. The inhibition entry in series [6] is “inactive”.

On to `Cc1cc(Br)cc(C)c1Oc1nc(Nc2ccc(C#N)cc2)cn2ccnc12`, for which the selectivity ratio in series [1] was 28; in series [5] it was below 1. In addition, the negative-log EC50 (pEC50) was 6.01 in series [2] and below 4.55 in series [3]. The pIC50 in series [4] was 6.39. Further, the inhibition entry in series [6] is “inactive”.

On to `Cc1cc(Br)cc(C)c1Oc1nc(Nc2ccc([N+](=O)[O-])cc2)cn2ccnc12`, for which the figures for the selectivity ratio in series [1] and in series [5] were 7 and below 1, respectively. Besides, the negative logarithm of the EC50 (pEC50) is 5.40 in series [2] and below 4.55 in series [3]. Moreover, in series [4], the pIC50 is 5.39. Further, the inhibition result in series [6] is “inactive”.

Regarding `CC(C)Nc1cccnc1N1CCN(C(=O)c2cc3cc(NS(C)(=O)=O)ccc3[nH]2)CC1` [DELAVIRDINE MESYLATE], the selectivity ratio in series [1] was above 67; in series [5], 1. Also, in series [3], the pEC50 was below 4.44.

As to `Cc1cc(C#N)cc(C)c1Oc1nc(Nc2ccc(CC#N)cc2)cn2ccnc12`, the selectivity ratio in series [1] is 15; in series [5], below 1. For the same compound, the values for the pEC50 in series [2] and in series [3] were 4.72 and below 3.55, respectively. In addition, in series [4], the negative logarithm of the IC50 (pIC50) is 6.77. The inhibition result in series [6] is “inactive”.

Turning to `Nc1ccn([C@@H]2CS[C@H](CO)O2)c(=O)n1` [LAMIVUDINE], the selectivity ratio in series [1] is above 39.

With `Cc1cccc(C)c1Oc1nc(Nc2ccc(CC#N)cc2)cn2ccnc12`, the selectivity ratio in series [1] and in series [5] was below 1 each time. Besides, the pEC50 in series [2] and in series [3] was below 3.81 each time. The pIC50 in series [4] was 5.24. In addition, the inhibition result in series [6] was “inactive”.

With `Cc1cccc(C)c1Oc1nc(Nc2ccc([N+](=O)[O-])cc2)cn2ccnc12`, in series [1], the selectivity ratio is below 1. For the same compound, the negative logarithm of the EC50 (pEC50) in series [2] was below 5.28. For the same compound, the pIC50 in series [4] was 3.48. Besides, in series [6], the inhibition entry is “inactive”.

`Cc1cc(C)c(Oc2nc(Nc3ccc(Cl)cc3)cn3ccnc23)c(C)c1`: the selectivity ratio in series [1] and in series [5] was below 1 each time. Besides, the pEC50 in series [2] and in series [3] was below 4.92 throughout. Besides, the pIC50 in series [4] is 5.23. Further, the inhibition result in series [6] was “inactive”.

A word on the pEC50: it is the negative decadic logarithm of the EC50, by convention in mol/L. Usually pIC50 stands for −log10 of the IC50, conventionally taken in molar units.
